A selection: hits, their analogues and other compounds. The true share with any hit is near 1.5%.
MITF TRPM1 HTS – activators of MITF-driven TRPM1 promoter activity in SK-MEL-5 cells; SK-MEL-5 TRPM1-promoter luciferase, 24 h; % of positive control, neutral wells = 0; activation, % at 12.5 µM; 300,000 compounds, 0.75% hits; AID 588334;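 active means mean activation of at least 80% with every replicate also reaching 80%; inconclusive means mean reaches 80% but some replicate falls short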
PGC1a acetyl inh – modulators of PGC1a acetylation. 350,000 compounds, 0.17% hits. U2OS PGC1a acetylation, AlphaScreen anti-acetyl-lysine; with virally co-expressed GCN5 acetyltransferase. inhibition, % at 15.6 µM. AID 651687;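 active means every replicate shows inhibition of at least 40%; inconclusive means mean inhibition at least 40% but some replicate below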
Cneo AK release – causes C. neoformans cell lysis | adenylate kinase release luminescence, 4 h; normalised: neutral wells 0, clomiphene wells 100 | lysis activity, % at 15 µM | 360,000 compounds, 0.2% hits;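 active means mean lysis activity across replicates of at least 80%, whatever share of replicates individually reach that level; inactive means mean lysis activity below 80%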
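Material – Cryptococcus neoformans yeast cells · Quantity – 5 × 10^6 yeast cells/mL · Buffer or medium – YPD medium · Compound – single dose · Timing – 4 h static compound exposure, 37 °C, read 1 h post-reagent · Signal – adenylate kinase release luminescence · Read-out basis – lysis from increased AK signal · Benchmarks – Clomiphene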
Wnt act – activates Wnt/beta-catenin signaling in a reporter cell assay. 300,000 compounds, 1.2% hits. activation, % at 9.35 µM. activator, plate reader; in the data active means activation above about 30%, passing the limit was not always enough; inconclusive means no clear call, values can overlap the other calls
Numbers stand for hits; – = inactive; ? = inconclusive; · = no result given.

SMILES | MITF TRPM1 HTS | PGC1a acetyl inh | Cneo AK release | Wnt act
Cc1ccc(-c2nn(-c3ccccc3)cc2/C=N/O)cc1 | 91.7 | – | – | –
O=C(CC(C(=O)O)c1c[nH]c2ccccc12)c1ccccc1 (configuration not stated) | – | 81.2 | – | –
CC[n+]1c(/C=C/c2ccc(OC(C)=O)c(OC)c2)ccc2ccccc21 | 97 | – | – | –
CC(C)(C)c1ccc(NC(=O)c2ccccc2)c([N+](=O)[O-])c1 | – | · | – | 75
CO[C@@H]1CN(C)C(=O)c2ccc(NS(C)(=O)=O)cc2OC[C@@H](C)N(CC2CCCCC2)C[C@H]1C | · | – | · | ·
COc1ccc2c(c1)-c1nc(NC(=O)c3ccco3)sc1CC2 | 85.1 | – | – | 63.5
COc1ccc(NC(=O)N(C)C[C@H]2OCCCC[C@@H](C)Oc3ccc(NC(=O)Cc4ccccc4)cc3C(=O)N([C@@H](C)CO)C[C@H]2C)cc1 | · | – | – | ·
O=C(O)c1cc2c(ccc3ccccc32)o1 | – | – | – | –
CCC(=O)N1C[C@@H](C)[C@@H](OC)CN(C)C(=O)c2cc(NC(=O)CC(F)(F)F)ccc2OC[C@@H]1C | · | – | · | ·
CN1C(=O)c2cc(NC(=O)c3ccc(F)cc3)ccc2OC[C@@H]2O[C@H](CC(=O)NC3CCC3)CC[C@H]21 | · | – | – | ·
O=c1c2c3c(sc2nc2n1N=C(c1cccs1)CS2)CCCC3 | 135 | – | · | ·
Cc1ccccc1/C=N/NC(=O)c1sccc1C | – | – | – | 80
CC(/C=N/NC(=O)c1ccccc1F)=C\c1ccccc1 | 99 | – | – | –
Cc1ccccc1Nc1nc(N)nc(-c2oc3ccccc3c2C)n1 | · | – | – | 47
Cc1cc(C)c(NC(=O)CN)c(C)c1 | – | · | · | –
COc1cc(CNc2ccc3[nH]c(=O)[nH]c3c2)ccc1OCc1ccccc1Cl | – | – | – | –
O=C(C[C@@H]1CC[C@H]2[C@@H](COC[C@H](O)CN2Cc2cccc(C(F)(F)F)c2)O1)NCc1ccc(Cl)cc1 | · | – | – | ·
CCc1cc2c(=O)[nH]c(-c3ccccn3)nc2s1 | – | – | – | 34.1
C/C=C/c1ccc([C@H]2[C@@H](C#N)N(c3ncc(CC)s3)[C@@H]2CO)cc1 | · | – | – | ·
C[C@H]1CCCCO[C@H](CN(C)Cc2ccc3c(c2)OCO3)[C@@H](C)CN([C@@H](C)CO)C(=O)c2cc(NC(=O)Nc3ccc(C(F)(F)F)cc3)ccc2O1 | · | 79 | – | ·
CCCn1c(-c2ccc[nH]c2=O)nc2cc(C)c(C)cc21 | – | – | · | 62.5
Cc1cccc(-n2ncc3c(NC(C)C)ncnc32)c1 | – | – | – | –
Cc1ccc(Nc2cc(C)c3c(O)cccc3n2)cc1C | 111 | – | – | –
COc1cccc(NC(=O)c2cccc(C(=O)Nc3cccc(OC)c3)c2)c1 | · | · | – | –
CC(=O)N[C@H]1CC[C@H](CCNC(=O)Nc2ccc(C(F)(F)F)cc2)O[C@H]1CO | · | – | – | ·
SMILES | MITF TRPM1 HTS | PGC1a acetyl inh | Cneo AK release | Wnt act
COc1ccc(S(=O)(=O)N[C@H]2CC[C@H](CC(=O)NCCc3ccncc3)O[C@H]2CO)cc1 | · | – | – | ·
c1ccc(-c2cc3ccccc3cn2)cc1 | – | – | – | 48
C[C@H]1CN([C@@H](C)CO)C(=O)c2cc(C#CC3CCCCC3)cnc2O[C@@H]1CN(C)C(=O)C1CCCCC1 | · | – | – | ·
CCCNC(=O)N1[C@H](CO)[C@H](c2ccccc2)[C@H]1CNC(C)=O | · | – | – | ·
O=C(CCn1c(=O)[nH]c2ccsc2c1=O)NCCc1ccc(Cl)cc1 | – | – | – | –
COCc1nc(-c2ccc(-c3ccc(C)cc3)nc2OC)no1 | · | – | – | 38.8
CC(=O)c1c(C)[nH]c(C(=O)Nc2nc(-c3ccccc3)c(C)s2)c1C | 111.0 | – | – | ·
COc1ccc(NC(=S)NCCSc2ccc(C)cc2)c(OC)c1 | – | – | – | 61
c1ccc(-c2noc(-c3cccc4ccccc34)n2)nc1 | – | – | – | ·
COc1ccc2c3c([nH]c2c1)[C@H](CO)N(CC1CC1)CC31CCN(C(=O)c2ccccc2F)CC1 | · | – | · | ·
COC(=O)c1c(F)c(F)c(N2CCOCC2)c(F)c1F | – | – | – | ·
Cc1ccc(-c2noc(CSc3ccccc3)n2)cc1 | 102.2 | – | – | 51.7
CCNc1nc(-c2ccc(Cl)cc2)cs1 | 111 | – | – | ·
